# Experimental data collected from several papers.
# Lines come from different studies, so protocols differ.
# Target: Serine/threonine-protein kinase MRCK beta (CDC42BPB, Homo sapiens, UniProt Q9Y5S2)
SMILES,test,setting,remaining binding
Cc1nc(C2CCN(C(=O)c3ccc(OC(F)(F)F)cc3N)CC2)c2ncc(N3CCN(C)CC3)cc2n1,"cell-free assay, competition with immobilised ligand",1 µM,100%
O=C(c1ccc(Nc2ncc(Cl)c(-c3cc4ccccc4s3)n2)cc1)N1CCC(N2CCCC2)CC1,"binding, competition with immobilised ligand",1 µM,56%
N[C@@H]1CCN(c2nccc(-c3cnn4ncccc34)n2)C1,binding,1 µM,100%
COc1ncc2cc3ccccc3nc2c1C#N,"cell-free assay, competition with immobilised ligand",5 µM,100%
CNC(=O)[C@@H]1CC[C@@H](n2c(-c3ccc4cnccc4c3)nc3ccc(C(=O)NCc4cccc(C(N)=O)c4)cc32)C1,"binding, competition with immobilised ligand",1 µM,100%
C=CC(=O)N1CCC(C(=O)NCC(=O)N2CCN(c3nc(-c4cnc(N)nc4C(F)F)nc(N4CCOCC4)n3)CC2)CC1,"binding, competition with immobilised ligand",1 µM,99%
C[C@H]1CCN(c2nccc(-c3cnn4ncccc34)n2)C1,binding,1 µM,100%
O=C(O)[C@@H]1[C@@H](Cn2nnc3ccccc3c2=O)CC[C@H]1C(=O)c1ccc(OCCC2CCOCC2)cc1,"cell-free assay, competition with immobilised ligand",1 µM,96%
CN(C)c1ncc(F)c(-c2cnn3ncccc23)n1,binding,1 µM,100%
CO[C@@H](C)c1c(Nc2ccc([C@@H](N(C)C(=O)C3CCS(=O)(=O)CC3)C(F)(F)F)cc2)cnc2cc(Cl)nn12,"cell-free assay, competition with immobilised ligand",1 µM,89%
O=C(NCC1CCOCC1)c1n[nH]cc1NC(=O)c1c(F)cccc1F,"binding, competition with immobilised ligand",1 µM,95%
O=C(NCCCN1CCOCC1)c1ccc(Nc2ncc(Cl)c(-c3ccc(Cl)s3)n2)cc1,"binding, competition with immobilised ligand",1 µM,100%
Cc1cnn2ncc(-c3ccnc(N(C)C)n3)c2c1,binding,1 µM,100%
c1cncc(-c2cccc(Nc3nccc(NC4CCCCC4)n3)c2)c1,"binding, competition with immobilised ligand",10 µM,99%
Nc1ncc2c(n1)-c1c([nH]c3ccc(C#CC4CC4)cc13)CCCC2,"binding, competition with immobilised ligand",1 µM,93%
Nc1c(C(=O)NCc2ccc(C(=O)NCCCC3CCCCC3)cc2)cnn1-c1ccccc1,"cell-free assay, competition with immobilised ligand",0.1 µM,100%
CC1CCCN1c1nccc(-c2cnn3ncccc23)n1 (stereo not drawn),binding,1 µM,97%
C[C@H](NC(=O)c1cnc2n1[C@](C)(Cc1ccc(C#N)cc1)C(=O)N2c1cc(Cl)c(F)c(Cl)c1)C(=O)NC1(c2ccccn2)CC1,"cell-free assay, competition with immobilised ligand",1 µM,100%
O=C(c1ccc(Nc2nccc(-c3cc4ccccc4s3)n2)cc1)N1CCC(N2CCCC2)CC1,"binding, competition with immobilised ligand",1 µM,100%
O=C(Nc1cccnn1)N1CC(C/C=C/c2cncc(Oc3ccc(C(F)(F)F)cn3)n2)C1,"cell-free assay, competition with immobilised ligand",1 µM,100%
COc1cnc(Nc2cccc(S(N)(=O)=O)c2)nc1N1CCN(c2ccccc2)CC1,"binding, competition with immobilised ligand",1 µM,99%
